ChEMBL document CHEMBL4052587, “Talarazines A-E: Noncytotoxic Iron(III) Chelators from an Australian Mud Dauber Wasp-Associated Fungus, Talaromyces sp. (CMB-W045)” (J Nat Prod, 2017)
Blank lines part the entries; values can stand above or below the molecule they belong to. Active and inactive are the calls of the source. The rule behind the calls is not given here.

Legend:
Escherichia coli = assay: Growth inhibition of Escherichia coli ATCC 25922 after 24 by broth micro-dilution method; type: functional
Staphylococcus aureus = assay: Growth inhibition of Staphylococcus aureus ATCC 25923 after 24 by broth micro-dilution method; type: functional
SW-620 = assay: Cytotoxicity against human SW620 cells assessed as reduction in cell viability up to 30 uM after 68 hrs by MTT assay; type: functional, cell-based
Candida albicans = assay: Growth inhibition of Candida albicans ATCC 90028 after 48 by broth micro-dilution method; type: functional
Pseudomonas aeruginosa = assay: Growth inhibition of Pseudomonas aeruginosa ATCC 27853 after 24 by broth micro-dilution method; type: functional
KB 3-1 = assay: Cytotoxicity against human KB-3-1 cells assessed as reduction in cell viability up to 30 uM after 68 hrs by MTT assay; type: functional, cell-based
NCI-H460 = assay: Cytotoxicity against human NCI-H460 cells assessed as reduction in cell viability up to 30 uM after 68 hrs by MTT assay; type: functional, cell-based
[1] = Metal chelating activity of the compound assessed as fluorescence recovery of calcein-Fe3 complex formation up to 10 uM measured after overnight incubation by CAFe based fluorescence spectrophotometry
How it was run: (§1)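 Competition assay between the test chelator and a calcein–Fe(III) complex. Calcein is a fluorescent chelator with high Fe(III) affinity, and Fe(III) coordination quenches its fluorescence stoichiometrically. Relative Fe(III) affinity is inferred from the competing equilibrium, read as change in calcein fluorescence.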

[2] = Metal chelating activity of the compound assessed as fluorescence recovery of calcein-Fe3 complex formation up to 40 uM measured after overnight incubation by CAFe based fluorescence spectrophotometry; how it was run: as §1

Structure (SMILES): CC(=O)N[C@@H](CCCN(O)C(=O)/C=C(\C)CCO)C(=O)OCC/C(C)=C/C(=O)N(O)CCC[C@@H]1NC(=O)[C@H](CCCNC(=O)/C=C(\C)CCO)NC1=O
IC50 (Escherichia coli): > 30 µM
IC50 (Staphylococcus aureus): > 30 µM
Activity (SW-620): inactive
IC50 (Candida albicans): > 30 µM
IC50 (Pseudomonas aeruginosa): > 30 µM
Activity (KB 3-1): inactive
Activity (NCI-H460): inactive

Activity [1]: Active
Activity [2]: Active
Structure (SMILES): CC(=O)N[C@@H](CCCN(O)C(=O)/C=C(\C)CCO)C(=O)OCC/C(C)=C/C(=O)N(O)CCC[C@@H]1NC(=O)[C@H](CCCN(O)C(=O)/C=C(\C)CCO)NC1=O
IC50 (Escherichia coli): > 30 µM
IC50 (Staphylococcus aureus): > 30 µM
Activity (SW-620): inactive
IC50 (Candida albicans): > 30 µM
IC50 (Pseudomonas aeruginosa): > 30 µM
Activity (KB 3-1): inactive
Activity (NCI-H460): inactive

Structure (SMILES): C/C(=C\C(=O)NCCC[C@@H]1NC(=O)[C@H](CCCNC(=O)/C=C(\C)CCO)NC1=O)CCO
IC50 (Escherichia coli): > 30 µM
IC50 (Staphylococcus aureus): > 30 µM
Activity (SW-620): inactive
IC50 (Candida albicans): > 30 µM
IC50 (Pseudomonas aeruginosa): > 30 µM
Activity (KB 3-1): inactive
Activity (NCI-H460): inactive

Structure (SMILES): CC(=O)N[C@@H](CCCN(O)C(=O)/C=C(\C)CCO)C(=O)OCC/C(C)=C/C(=O)NCCC[C@@H]1NC(=O)[C@H](CCCNC(=O)/C=C(\C)CCO)NC1=O
IC50 (Escherichia coli): > 30 µM
IC50 (Staphylococcus aureus): > 30 µM
Activity (SW-620): inactive
IC50 (Candida albicans): > 30 µM
IC50 (Pseudomonas aeruginosa): > 30 µM
Activity (KB 3-1): inactive
Activity (NCI-H460): inactive

Structure (SMILES): C/C(=C\C(=O)NCCC[C@@H]1NC(=O)[C@H](CCCN(O)C(=O)/C=C(\C)CCO)NC1=O)CCO
IC50 (Escherichia coli): > 30 µM
IC50 (Staphylococcus aureus): > 30 µM
Activity (SW-620): inactive
IC50 (Candida albicans): > 30 µM
IC50 (Pseudomonas aeruginosa): > 30 µM
Activity (KB 3-1): inactive
Activity (NCI-H460): inactive

Structure (SMILES): CC(=O)N[C@@H](CCCN(O)C(=O)/C=C(\C)CCO)C(=O)OCC/C(C)=C/C(=O)NCCC[C@@H]1NC(=O)[C@H](CCCN(O)C(=O)/C=C(\C)CCO)NC1=O
IC50 (Escherichia coli): > 30 µM
IC50 (Staphylococcus aureus): > 30 µM
Activity (SW-620): inactive
IC50 (Candida albicans): > 30 µM
IC50 (Pseudomonas aeruginosa): > 30 µM
Activity (KB 3-1): inactive
Activity (NCI-H460): inactive

Activity [1]: Active
Activity [2]: Active
Structure (SMILES): C/C(=C\C(=O)N(O)CCC[C@@H]1NC(=O)[C@H](CCCN(O)C(=O)/C=C(\C)CCO)NC1=O)CCO
IC50 (Escherichia coli): > 30 µM
IC50 (Staphylococcus aureus): > 30 µM
Activity (SW-620): inactive
IC50 (Candida albicans): > 30 µM
IC50 (Pseudomonas aeruginosa): > 30 µM
Activity (KB 3-1): inactive
Activity (NCI-H460): inactive
